# Active and inactive are the calls of the source. No cut-off for these calls is given here.
# Tests used:
# Rattus norvegicus [1] = test: Antihypertensive activity in Wistar rat assessed as inhibition of methoxamine-induced change in blood pressure at 0.1 mg/kg, iv administered 10 mins after methoxamine challenge; assay type: functional
# Outline: (§1)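 Male Wistar rats (200–290 g) anaesthetized with i.p. thiopental 70 mg/kg, maintained by thiopental infusion, 36–37 °C. Carotid catheter for BP/HR, jugular line for infusion. Methoxamine i.v. infusion 10 or 20 µg/kg/min began 10 min before 0.1 mg/kg i.v. bolus. Readout is ΔMAP or ΔHR from time 0. Five to seven rats per group; repeated-measures ANOVA.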
# Rattus norvegicus [2] = test: Antihypertensive activity in Wistar rat assessed as inhibition of methoxamine-induced change in heart rate at 0.1 mg/kg, iv administered 10 mins after methoxamine challenge; assay type: functional; outline: as §1
# Rattus norvegicus [3] = test: Antihypertensive activity in Wistar rat assessed as inhibition of methoxamine-induced change in blood pressure at 0.1 mg/kg, iv administered 10 mins after 20 ug/kg/min methoxamine challenge; assay type: functional, organism-based; design: dose 0.1 mg/kg; outline: as §1
# Rattus norvegicus [4] = test: Antihypertensive activity in Wistar rat assessed as inhibition of methoxamine-induced change in heart rate at 0.1 mg/kg, iv administered 10 mins after 10 ug/kg/min methoxamine challenge; assay type: functional, organism-based; design: dose 0.1 mg/kg; outline: as §1
# Rattus norvegicus [5] = test: Antihypertensive activity in Wistar rat assessed as inhibition of methoxamine-induced change in heart rate at 0.1 mg/kg, iv co-administered with 10 ug/kg/min methoxamine challenge; assay type: functional, organism-based; design: dose 0.1 mg/kg; outline: as §1
# Rattus norvegicus [6] = test: Antihypertensive activity in Wistar rat assessed as inhibition of methoxamine-induced change in heart rate at 0.1 mg/kg, iv co-administered with 20 ug/kg/min methoxamine challenge; assay type: functional, organism-based; design: dose 0.1 mg/kg; outline: as §1
# Rattus norvegicus [7] = test: Anxiolytic activity in Sprague-Dawley rat assessed as loss of righting reflex at 10 ug/kg, ip measured after 30 mins; assay type: functional, organism-based
# Outline: (§2)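 Male Sprague–Dawley rats (250–270 g) were handled by the experimenter one day before testing. Compound was dissolved in sterile saline and given i.p. If no loss of righting reflex occurred after 5 min, the dose was repeated, up to 2000 µg/kg cumulative. Animals were watched for righting reflex, locomotion, motor coordination and behaviour. Righting reflex was scored at 30 min.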
# Rattus norvegicus [8] = test: Anxiolytic activity in Sprague-Dawley rat assessed as loss of righting reflex at 500 ug/kg, ip measured after 30 mins; assay type: functional, organism-based; outline: as §2
# Rattus norvegicus [9] = test: Anxiolytic activity in Sprague-Dawley rat assessed as loss of righting reflex at 1000 ug/kg, ip measured after 30 mins; assay type: functional, organism-based; outline: as §2
# Rattus norvegicus [10] = test: Anxiolytic activity in Sprague-Dawley rat assessed as loss of righting reflex at 2000 ug/kg, ip measured after 30 mins; assay type: functional, organism-based; outline: as §2
# Rattus norvegicus [11] = test: Toxicity in Sprague-Dawley rat assessed as loss of spontaneous locomotory activity at 10 to 2000 ug/kg, ip measured within 5 to 8 mins; assay type: organism-based; details: in vivo; outline: as §2
# Rattus norvegicus [12] = test: Toxicity in Sprague-Dawley rat assessed as calm behavior at 10 to 2000 ug/kg, ip measured after 30 mins; assay type: organism-based; details: in vivo, 0.5 h
# Rattus norvegicus [13] = test: Toxicity in Sprague-Dawley rat assessed as subdued state at 10 to 2000 ug/kg, ip measured after 30 mins; assay type: organism-based; details: in vivo, 0.5 h; outline: as §2
# Rattus norvegicus [14] = test: Toxicity in Sprague-Dawley rat assessed as still state at 10 to 2000 ug/kg, ip measured after 30 mins; assay type: organism-based; details: in vivo, 0.5 h; outline: as §2
# Rattus norvegicus [15] = test: Toxicity in Sprague-Dawley rat assessed as exploratory behavior at 10 to 2000 ug/kg, ip measured after 30 mins; assay type: organism-based; details: in vivo, 0.5 h
# Rattus norvegicus [16] = test: Toxicity in Sprague-Dawley rat assessed as resistance to handling at 10 to 2000 ug/kg, ip measured after 30 mins; assay type: organism-based; details: in vivo, 0.5 h; outline: as §2
# Rattus norvegicus [17] = test: Antihypertensive activity in Wistar rat assessed as inhibition of methoxamine-induced change in heart rate at 0.1 mg/kg, iv administered 10 mins after 20 ug/kg/min methoxamine challenge; assay type: functional, organism-based; design: dose 0.1 mg/kg; outline: as §1
smiles,measurement,setting,value
Cl.Clc1cccc2cnn(CC3=NCCN3)c12,Activity,Rattus norvegicus [1],-47.7 mmHg
same,Activity,Rattus norvegicus [2],-131.8 bpm
same,Activity,Rattus norvegicus [3],inactive
same,Activity,Rattus norvegicus [4],inactive
same,Activity,Rattus norvegicus [5],Active
same,Activity,Rattus norvegicus [6],Active
same,Activity,Rattus norvegicus [7],inactive
same,Activity,Rattus norvegicus [8],inactive
same,Activity,Rattus norvegicus [9],Active
same,Activity,Rattus norvegicus [10],Active
same,Activity,Rattus norvegicus [11],Toxic
same,Activity,Rattus norvegicus [12],Non-toxic
same,Activity,Rattus norvegicus [13],Non-toxic
same,Activity,Rattus norvegicus [14],Non-toxic
same,Activity,Rattus norvegicus [15],Non-toxic
same,Activity,Rattus norvegicus [16],Non-toxic
same,Activity,Rattus norvegicus [17],inactive

# — ChEMBL document CHEMBL1926556, “Synthesis and biological activities of 2-[(heteroaryl)methyl]imidazolines” (Bioorg Med Chem, 2012)
